Experimental data collected from several papers.
Compare with care: the assays were run in different laboratories.
Target: Serine/threonine-protein kinase PAK 6 (PAK6, Homo sapiens, UniProt Q9NQU5)

SMILES	assay	setting	measurement	value
CNC(=O)c1ccc(Nc2ncc(C(F)(F)F)c(NCc3nccnc3N(C)S(C)(=O)=O)n2)cc1	cell-free assay, competition with immobilised ligand	0.1 µM	remaining binding	100%
CN(C)c1nccc(-c2cnn3ncccc23)n1	binding	1 µM	remaining binding	100%
CNC(=O)c1cc(Oc2ccc(NC(=O)Nc3ccc(Cl)c(C(F)(F)F)c3)cc2)ccn1	enzyme activity, inhibitor	10 µM	inhibition	-29%
CC(C)(O)[C@H]1CC[C@H](Nc2ccc3ncc(-c4cccc(C(F)(F)F)c4)n3n2)CC1	enzyme activity, inhibitor	1 µM	remaining activity	101%
O=C1Nc2ccc(Cl)cc2C1=Cc1cc(Cl)c(O)c(Cl)c1	cell-free assay	0.5 µM	remaining signal	97%
Cc1ccc(NC(=O)c2ccc(C)c(C(F)(F)F)c2)cc1C#Cc1nn(C2CCC(O)CC2)c2ncnc(N)c12 (centres unmarked)	cell-free assay	10 µM	remaining signal	92%
CCCS(=O)(=O)Nc1ccc(F)c(C(=O)c2c[nH]c3ncc(-c4ccc(Cl)cc4)cc23)c1F	enzyme activity, inhibitor	1 µM	inhibition	< 20%
CCN(CC)c1ccc(C2=NNC(=O)CC2C)cc1[N+](=O)[O-] (centres unmarked)	enzyme activity, inhibitor	10 µM	remaining activity	126%
Nc1nc(Nc2ccc(S(N)(=O)=O)cc2)nn1C(=O)c1c(F)cccc1F	cell-free assay	0.5 µM	remaining signal	101%
CO[C@H]1CC[C@H](CNc2ccc(S(=O)(=O)NC(=O)c3ccc(N4CCN(CC5=C(c6ccc(Cl)cc6)CC(C)(C)CC5)CC4)cc3Oc3cnc4[nH]ccc4c3)cc2[N+](=O)[O-])CC1	cell-free assay, competition with immobilised ligand	1 µM	remaining binding	75%
Cc1cnc(NC2CCOCC2)nc1-n1cnc(C(=O)NC(CN)c2cc(F)cc(Cl)c2)c1 (centres unmarked)	enzyme activity, inhibitor, radiometric	1 µM	remaining activity	70%
Cc1ccc(Nc2nccc(N(C)c3ccc4c(C)n(C)nc4c3)n2)cc1S(N)(=O)=O	cell-free assay, inhibitor	0.5 µM	remaining signal	105%
CC(C)(C)c1nc2c(s1)c1nc(N)ncc1c1ccc(NS(=O)(=O)c3c(F)cccc3F)c(F)c12	enzyme activity, inhibitor, radiometric	1 µM	remaining activity	89%
FC(F)(F)Oc1cccc(-c2cnc3ccc(-c4ccncc4)nn23)c1	enzyme activity, inhibitor, radiometric	5 µM	activity vs control	90%
O=C(Nc1cnn(-c2csc(C(=O)NC3COC3)c2)c1)Nc1c(F)cccc1Cl	enzyme activity, inhibitor	5 µM	remaining activity	92.9%
O=C(NCc1ncc(C(F)(F)F)cc1Cl)c1ccc2c(c1)C1(CCS(=O)(=O)CC1)[C@H](C1CC1)N2S(=O)(=O)c1ccc(F)cc1	cell-free assay, competition with immobilised ligand	1 µM	remaining binding	100%
CC/C(=N\NC(=O)NCc1cccc(O)c1)c1ccc(O)c(C)c1O	enzyme activity, inhibitor	0.1 µM	inhibition	1.5%
COc1cc(Nc2cnc(C#N)c(O[C@H](C)CN(C)C)n2)ncc1-c1cnn(C)c1	enzyme activity, inhibitor, radiometric	1 µM	remaining activity	77%
Cc1ccc(C(=O)NCc2ccsc2)cc1C#Cc1cn(C(C)C)c2ncnc(N)c12	enzyme activity, inhibitor	1 µM	activity vs control	108%
O=C(NCCCC1CCCCC1)c1ccc(CNC(=O)c2cnn(-c3ccccc3)c2C(F)(F)F)cc1	cell-free assay, competition with immobilised ligand	0.1 µM	remaining binding	100%
COc1cc2ncnc(Nc3ccc(Oc4ccccc4)c(C)c3C)c2cc1OC	enzyme activity, inhibitor	1 µM	inhibition	-6%
CS(=O)(=O)NCC[C@H](NC(=O)c1cncc2c1cnn2-c1ccc(F)cc1)c1ccnc(S(C)(=O)=O)c1	cell-free assay, competition with immobilised ligand	1 µM	remaining binding	100%
Oc1cccc(-c2nc(N3CCOCC3)c3oc4ncccc4c3n2)c1	enzyme activity, inhibitor	10 µM	remaining activity	108%
CSc1cccnc1N1CCN(Cc2nc3ccccc3[nH]2)CC1	cell-free assay, competition with immobilised ligand	1 µM	remaining binding	100%
Nc1nc(NC2CCCCC2)sc1C(=O)c1ccccc1	enzyme activity, inhibitor	10 µM	remaining activity	93%
CCOCCn1cc(C(=O)Nc2ccc(-n3nc(-c4cccnc4)cc3C(F)(F)F)cn2)ccc1=O	cell-free assay, competition with immobilised ligand	1 µM	remaining binding	100%
O=C(Nc1cnn(-c2csc(C(=O)NC3COC3)c2)c1)Nc1ccccc1Cl	enzyme activity, inhibitor	5 µM	remaining activity	131%
Cn1cc(Cl)c2c(Oc3c(F)cc(Nc4cc(Cl)nc(N)n4)cc3F)ccnc21	cell-free assay, competition with immobilised ligand	0.1 µM	remaining binding	100%
CCN(CC)CCNC(=O)c1c(C)[nH]c(/C=C2\C(=O)Nc3ccc(F)cc32)c1C	enzyme activity, inhibitor	0.3 µM	inhibition	-11%
